Experimental findings from ChEMBL document CHEMBL1141347, “Heptaketides from Corynespora sp. inhabiting the cavern beard lichen, Usnea cavernosa: first report of metabolites of an endolichenic fungus” (J Nat Prod, 2007) are described below.

pIC50: −log10 of the molar value. The source made the active and inactive calls. No cut-off for these calls is given here.

Assay [1] has as its system MDA-MB-231. Kind of assay: Inhibition of human MDA-MB-231 cell migration by wound-healing assay. Type of assay: functional, cell-based.
For assay [2], the system named is PC-3M. Briefly: Inhibition of human PC3M cell migration by wound-healing assay. It is filed as functional, cell-based.
Assay [3] has as its system PC-3M. Briefly: Effect on cell viability of human PC3M cells at 5 uM by microscopy based assay. Type of assay: functional. An outline of the steps:
(§1)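 Cells exposed during wound-healing assay, then stained with a live/dead kit. Live cells fluoresce green from esterase conversion of calcein AM to calcein; ethidium homodimer 1 enters membrane-damaged cells, giving red fluorescence on nucleic acid binding. Imaged by microscopy. Controls: DMSO (background), LY294002 7.5 µM, 0.1% saponin for 10 min (death).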

In assay [4] the test system is PC-3M. Briefly: Effect on cell viability of human PC3M cells at 5 uM by flow cytometry. It is filed as functional, cell-based. An outline of the steps: (§2)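 Cells harvested straight from wound-healing assays by trypsinisation, washed twice with PBS, stained with ViaCount Flex reagent and run on a Guava EasyCyte flow cytometer, with EasyFit analysis separating viable cells from dead cells and debris. DMSO background control, 70% methanol death control, LY294002 control.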
In general terms: Flow cytometry measures light scatter and fluorescence of single cells or particles in a stream.

Assay [5] concerns MDA-MB-231. Kind of assay: Effect on cell viability of human MDA-MB-231 cells at 5 uM by microscopy based assay. It is filed as functional. The method, boiled down: as §1
The test system of assay [6] is MDA-MB-231. Kind of assay: Effect on cell viability of human MDA-MB-231 cells at 5 uM by flow cytometry. It is filed as functional, cell-based. An outline of the steps: as §2
A short description of assay [7]: Antiproliferative activity against human PC3M cells after 40 hrs by MTT assay. To be noted: PC-3M. Type of assay: functional, cell-based. A general note: Formazan colour is commonly taken as a measure of viable cells.
The test system of assay [8] is PC-3M. Kind of assay: Inhibition of human PC3M cell migration at 5 uM by wound-healing assay. It is filed as functional, cell-based.
Assay [9] relates to MDA-MB-231. Kind of assay: Inhibition of human MDA-MB-231 cell migration at 5 uM by wound-healing assay. It is filed as functional, cell-based.
The test system of assay [10] is PC-3M. Briefly: Inhibition of human PC3M cell migration at 10 uM by wound-healing assay. Type of assay: functional, cell-based. The method, boiled down:
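PC-3M scratch wound-healing migration assay with compound at 10 µM over 40 h. DMSO negative and LY294002 positive controls.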

For `COc1cc(OC)c2c(OC(C)=O)c3c(c(OC(C)=O)c2c1)C=C(C)OC3`, the result with MDA-MB-231 [1] and with PC-3M [2] was inactive.

As usually defined, the IC25 is the concentration needed for an effect of 25%. Low values mean greater potency, high ones weaker potency. In general, pIC50 refers to the negative decadic logarithm of the IC50, by convention in mol/L. Take `COc1cc(OC)c2c(c1)C(=O)C1=C(COC(C)=C1)C2=O` [DEHYDROHERBARIN]: the result in the assay on PC-3M [3], in the assay on PC-3M [4], in the assay with MDA-MB-231 [5] and in the assay on MDA-MB-231 [6] was inactive. In assay [7], the 25% effect level (IC25) was put at 2200 nM. The same compound showed a negative logarithm of the IC50 (pIC50) in assay [7] of 5.46. Moreover, the result with PC-3M [8] and with MDA-MB-231 [9] was Active.

Consider `COc1cc(OC)c2c(c1)C(=O)C1=C(C2=O)C(O)OC(C)=C1` (configuration not stated), for which the outcome with MDA-MB-231 [1] and in the assay on PC-3M [2] was inactive.

In the case of `COc1cc(OC)c2c(O)c3c(c(OC(C)=O)c2c1)C=C(C)OC3`, the result in the assay with MDA-MB-231 [1] and in the assay on PC-3M [2] was inactive.

On to `COc1cc(OC)c2c(O)c3c(c(OC(C)=O)c2c1)C[C@](C)(O)OC3`, for which the outcome in the assay on MDA-MB-231 [1] and in the assay on PC-3M [2] was inactive.

For the compound `COc1cc(OC)c2c(c1)C(=O)C1=C(CO[C@@](C)(O)C1)C2=O`, in the assay on PC-3M [10], the outcome was Active.
